Screening results (PubChem)
This is a sample that favours compounds with a hit; in the whole collection about 3.8% have one here.
SIRT5 inh: blocks human SIRT5 desuccinylation of peptide; Purified SirT5, succinyl-peptide AMC, trypsin-coupled fluorescence; AID 652115; inhibition, % at 15 µM; 330,000 tested, 1.1% active; Q9NXA8; in the data active = inhibition above about 15%; inconclusive = no clear call, values can overlap the other calls
Target sequence (Q9NXA8 whole entry, looked up): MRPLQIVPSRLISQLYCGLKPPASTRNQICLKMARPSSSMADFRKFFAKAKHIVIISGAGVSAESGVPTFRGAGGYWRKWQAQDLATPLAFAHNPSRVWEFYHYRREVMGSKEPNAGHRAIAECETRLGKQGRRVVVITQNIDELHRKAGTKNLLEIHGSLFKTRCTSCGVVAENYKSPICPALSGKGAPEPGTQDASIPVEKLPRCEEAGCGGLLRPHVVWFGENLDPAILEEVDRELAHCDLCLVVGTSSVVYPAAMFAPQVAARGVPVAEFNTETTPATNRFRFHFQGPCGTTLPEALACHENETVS
Xi reactivation: reactivates the inactive X chromosome in mouse fibroblasts; XiGFP mouse fibroblasts, % GFP-positive cells imaging, 3 d; cells co-treated with 5-aza-dC sensitizer; scaled so ellipticine positive control = 100%; activation, % at 7.58 µM; 360,000 tested, 0.055% active;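 active = mean normalized replicate activation at least 10% and every replicate at or above 10%; inconclusive = only one of the two criteria met; inactive = mean below 10% and not all replicates reach 10%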;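 also: 0% = median of on-plate neutral control wells and 100% = ellipticine 6 µM median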
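Assay system: SV40-immortalized XiGFP fibroblast cells, line 68-5-11; buffer or medium: DMEM plus 5-aza-dC sensitizer; compound: one concentration, pinned; timing: compounds 3 days, fix/stain 15 min at room temperature; benchmarks: positive control ellipticine, 6 µM final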
DENV2 CPE: protects cells from dengue virus 2 cytopathic effect. DENV2-infected cells, cytopathic effect rescue, plate reader. CPE inhibition, % at 9.99 µM. 350,000 tested, 1.7% active. AID 651640; in the data active = CPE inhibition above about 20%, passing the limit was not always enough; inconclusive = no clear call, values can overlap the other calls; tested in BHK-21 cells;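 also: 0% = median of neutral control wells and 100% = median of positive control wells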
ARNT-TACC3 inh: disrupts binding between human ARNT and TACC3 | Q9Y6A5 | AlphaScreen His-ARNT PAS-B/GST-TACC3 binding, luminescence; TACC3 fragment carries E629A point mutation | inhibition, % at 9.99 µM | 390,000 tested, 0.66% active | AID 623870;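 active = mean inhibition of replicates at least 50% and at least half of replicates each reaching 50%; inconclusive = half or more replicates reach 50% but mean below 50%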;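 also: 0% = complete ARNT plus TACC3 wells and 100% = ARNT alone without TACC3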
FN deposition inh: fibronectin deposition inhibition. 350,000 tested, 0.086% active. AH1F fibroblasts, Alexa488-fibronectin deposition fluorescence, overnight. inhibition, % at 12.6 µM;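 active = mean inhibition across replicates of 30% or more, regardless of how many single replicates reach that level; inconclusive = mean under 30% yet at least half of replicates reach 30%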;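 also: positive control wells lacked labelled fibronectin entirely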
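Material: AH1F fibroblast monolayer depositing Alexa488-labelled fibronectin into matrix / Amount: 10000 AH1F cells per well / Signal: fluorescence 485/525 nm / Medium: DMEM, 2% serum / Compound: single dose, pinned / Incubation: 1 h cell adhesion before compound, then overnight fibronectin incubation / Reagent: Alexa488-FN, 24 nM final / Read-out: inhibition of fibronectin deposition signal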
FGF22 binding: binders of recombinant human FGF22 by thermal shift | SYPRO orange fluorescence; percent of sucrose octasulfate shift, DMSO zero | 340,000 tested, 1.5% active | activity (Tm shift, normalised), % at 9.99 µM | Q9HCT0;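 active = mean Tm shift, scaled 0 neutral to 100 positive control, at about 1.3% or above, every replicate too, limit read from the data; inconclusive = no clear call, values can overlap the other calls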
Target sequence (Q9HCT0 whole entry, looked up): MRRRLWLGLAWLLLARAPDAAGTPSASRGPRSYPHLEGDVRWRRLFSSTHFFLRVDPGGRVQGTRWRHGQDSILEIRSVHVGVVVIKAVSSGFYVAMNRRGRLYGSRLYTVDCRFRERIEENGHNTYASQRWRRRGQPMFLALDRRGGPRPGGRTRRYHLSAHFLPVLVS
Starred values were filed as active, the others as inactive; ? = inconclusive; / = not tested or not shown.

SMILES	SIRT5 inh	Xi reactivation	DENV2 CPE	ARNT-TACC3 inh	FN deposition inh	FGF22 binding
Cc1cc(C=O)c(C)n1-c1cc(C(=O)O)cc(C(=O)O)c1	20*	0	15	-12	3	0
O=c1[nH]c(=O)n(C2OC(CO)C(O)C(O)C2O)cc1F (stereo not given)	-1	/	68*	/	/	0
COc1ccccc1CNC(=O)[C@@H](NC(=O)C1CCN(C(=O)[C@@H]2CCCN2C(=O)OC(C)(C)C)CC1)C(C)C	1	/	61*	-4	/	0
C[C@@H]1CN([C@@H](C)CO)C(=O)Cc2cc(NS(=O)(=O)c3ccccc3)ccc2O[C@@H]1CN(C)S(=O)(=O)c1cn(C)cn1	0	0	-3	-49	/	0
C[C@@H]1CCCCO[C@H](CN(C)C(=O)Nc2ccc(F)cc2)[C@@H](C)CN([C@H](C)CO)C(=O)c2cc(NS(C)(=O)=O)ccc2O1	-1	-1	-3	-1	/	0
Cc1cccc(NC(=O)CN(C)S(=O)(=O)c2cnc[nH]2)c1C	1	0	?	/	1	0
CNC[C@H]1Oc2c(N)cccc2C(=O)N([C@H](C)CO)C[C@@H]1C	3.0*	0	0	1	-5	0
COc1cccc([C@@H]2CC=C(C(=O)O)[C@H](c3ccccc3F)N2S(=O)(=O)c2ccc(C)cc2)c1	/	0	21*	-3	3	0
C[C@@H]1CN([C@@H](C)CO)S(=O)(=O)c2ccc(/C=C/c3ccccc3)cc2O[C@@H]1CN(C)C(=O)c1ccc2c(c1)OCO2	24*	0	-3	/	/	/
C[C@@H]1CN([C@@H](C)CO)C(=O)c2cccc(NC(=O)c3ccc(-c4nccs4)cc3)c2O[C@H]1CN(C)Cc1ccc(Oc2ccccc2)cc1	12	-1	?	-15	/	0
C[C@H](CO)N1C[C@H](C)[C@@H](CN(C)C(=O)Nc2ccc(F)cc2)OCCCC[C@H](C)Oc2ccc(NS(=O)(=O)c3ccccc3)cc2C1=O	-4	-1	5	6	/	-1
CC(=O)N(C)C[C@H]1Oc2ncc(C#CCC3CCCC3)cc2C(=O)N([C@@H](C)CO)C[C@H]1C	19*	0	-4	4	-6	0
O=C(c1cccnc1)N1CCCCN2[C@H](CO)[C@@H](c3ccc(C#Cc4ccccn4)cc3)[C@@H]2C1	31*	0	-1	9	/	0
COc1cc(C(=O)Oc2c(OC)cc(C(=S)N3CCOCC3)cc2OC)cc(OC)c1OC	/	0	5	11	-6	0
COc1ccc(S(=O)(=O)Nc2ccc3c(c2)C(=O)N([C@H](C)CO)C[C@H](C)[C@@H](CN(C)S(=O)(=O)c2ccc(C)cc2)OCCCC[C@@H](C)O3)cc1	13	0	0	0	3	0
COc1ccccc1NC(=O)N[C@@H]1C=C[C@@H](CC(=O)NCc2ccc(Cl)c(Cl)c2)O[C@@H]1CO	-4	0	-7	/	-16	1
O=C(OC[C@@H]1[C@H]2c3ccccc3OC1(CO)N=C1SCc3ccccc3CN12)c1ccccc1	-2	/	-4	5	/	0
COc1ccc(-c2nnc(NC(=O)C3=COCCO3)o2)cc1	3	0	-4	46*	1	1
C[C@H]1CN([C@@H](C)CO)C(=O)c2cccc(NC(=O)Nc3ccccc3)c2O[C@@H]1CN(C)S(=O)(=O)c1cn(C)cn1	8	0	47*	-10	/	0
COc1cccc(CNC(=O)C[C@@H]2CC[C@@H](NC(=O)C3CC3)[C@@H](CO)O2)c1	0	0	-4	1	-11	0
CC1CCCN(CCOCCSc2ccccc2)C1 (stereo not given)	21*	0	2	-8	12	0
COCCN(C)C(=O)CC1C(=O)NCCN1CC(c1ccccc1)c1ccccc1 (stereo not given)	1	0	-11	0	2	44*
C[C@@H]1CN([C@@H](C)CO)C(=O)c2cc(NC(=O)CCCCCC(=O)Nc3ccccc3N)ccc2O[C@@H]1CN(C)S(=O)(=O)c1ccccc1	2	0	0	/	/	0
C[C@H](CO)N1C[C@H](C)[C@H](CN(C)Cc2ccccc2)OCCCC[C@H](C)Oc2ccc(NC(=O)Nc3ccc(C(F)(F)F)cc3)cc2C1=O	3	1	-15	-12	3	-1
C[C@@H]1CN([C@@H](C)CO)S(=O)(=O)c2ccc(-c3ccc(F)cc3)cc2O[C@H]1CN(C)C	-5	0	1	4	7	0
SMILES	SIRT5 inh	Xi reactivation	DENV2 CPE	ARNT-TACC3 inh	FN deposition inh	FGF22 binding
COc1ccc2c3c(n(C)c2c1)[C@H](CO)N(Cc1ccc2c(c1)OCO2)CC31CCN(C(=O)c2ccc3c(c2)OCO3)CC1	/	0	3	/	/	0
CC1(C)OC2OC(C(=O)N/N=C/c3ccccc3F)C3OC(C)(C)OC3C2O1 (stereo not given)	1	0	12	-6	-1	44*
CNC[C@@H]1Oc2ccc(NC(C)=O)cc2CC(=O)N(C)C[C@H]1C	/	0	/	/	-9	/
Cn1c(N)c(S(=O)(=O)NCc2ccc(Cl)cc2)c(=O)n(C)c1=O	-2	0	-1	3	-14	44*
COc1ccc2c3c([nH]c2c1)[C@@H](CO)N(C(=O)CN(C)C)CC31CN(CC2CCCC2)C1	-2	0	28*	/	/	0
O=C(C[C@H]1CC[C@H]2[C@@H](COC[C@H](O)CN2C(=O)c2cccnc2)O1)Nc1ccc(-c2ccccc2)cc1	/	0	6	4	-17	0
OC[C@H]1[C@H](c2ccc(-c3cccnc3)cc2)[C@@H]2CN(Cc3ccccn3)CCCCN12	-2	0	/	13	-5	/
CC(=O)C1=C(O)C(=O)N(c2ccc(S(=O)(=O)Nc3nccs3)cc2)C1c1ccc([N+](=O)[O-])cc1 (stereo not given)	3	0	-3	0	-4	0
Cc1ccc(S(=O)(=O)NC(=O)C2(C)CCN2C(=O)Cc2cccs2)cc1 (stereo not given)	/	0	49*	/	14	0
CO[C@@H]1CN(C)C(=O)c2ccc(NC(=O)c3ccc4c(c3)OCO4)cc2OC[C@@H](C)N(CCC(F)(F)F)C[C@@H]1C	11	0	5	-3	2	0
COc1ccc(-c2ccc([C@H]3[C@@H](CO)N4C(=O)CN(C(=O)C5CCCC5)C[C@H]34)cc2)cc1	-5	0	4	/	4	/
CC(C)[C@@H]1C/C=C\CCNC(=O)[C@H](C)CC(=O)N1	/	1	/	/	-7	/
CC(=O)c1cn(N(C)c2ncc(C(F)(F)F)cc2Cl)c(=O)[nH]c1=O	0	0	16	/	-8	42
C[C@@H]1CN([C@@H](C)CO)C(=O)Cc2cc(NS(=O)(=O)c3cn(C)cn3)ccc2O[C@H]1CN(C)Cc1ccc(-c2ccccc2)cc1	-5	-1	26*	/	/	-1
